# Laboratory results published in PMC11032538 (Alzheimer's & Dementia, 2024).
# Assays:
# p-tau species [1] = assay: ^3H-UCB-J saturation binding in AD P1 fraction pre-blocked with tau PET ligands; set-up: species or system Human; conditions: 10 μM pre-blocking of frontal cortex AD P1 fraction
# Procedure, shortened: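 AD frontal cortex pooled P1 fraction was pre-blocked with 10 μM unlabeled tau PET ligand on ice for 1 h. It was then spun at 2800 rpm for 10–15 min at 4°C to remove free ligand and resuspended in binding buffer. Saturation binding used 0–40 nM ³H-UCB-J, 2 h at room temperature, with filtration and scintillation counting. Data are means ± SEM of three to four experiments in duplicate.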
# SV2A [2] = target: T1, SV2A (Homo sapiens, UniProt Q7L0J3); assay type: binding; conditions: 1 mM levetiracetam; 5 nM ^3H-UCB-J; CN frontal cortex P2 (Figure S2)
# T1 sequence (Q7L0J3 whole entry): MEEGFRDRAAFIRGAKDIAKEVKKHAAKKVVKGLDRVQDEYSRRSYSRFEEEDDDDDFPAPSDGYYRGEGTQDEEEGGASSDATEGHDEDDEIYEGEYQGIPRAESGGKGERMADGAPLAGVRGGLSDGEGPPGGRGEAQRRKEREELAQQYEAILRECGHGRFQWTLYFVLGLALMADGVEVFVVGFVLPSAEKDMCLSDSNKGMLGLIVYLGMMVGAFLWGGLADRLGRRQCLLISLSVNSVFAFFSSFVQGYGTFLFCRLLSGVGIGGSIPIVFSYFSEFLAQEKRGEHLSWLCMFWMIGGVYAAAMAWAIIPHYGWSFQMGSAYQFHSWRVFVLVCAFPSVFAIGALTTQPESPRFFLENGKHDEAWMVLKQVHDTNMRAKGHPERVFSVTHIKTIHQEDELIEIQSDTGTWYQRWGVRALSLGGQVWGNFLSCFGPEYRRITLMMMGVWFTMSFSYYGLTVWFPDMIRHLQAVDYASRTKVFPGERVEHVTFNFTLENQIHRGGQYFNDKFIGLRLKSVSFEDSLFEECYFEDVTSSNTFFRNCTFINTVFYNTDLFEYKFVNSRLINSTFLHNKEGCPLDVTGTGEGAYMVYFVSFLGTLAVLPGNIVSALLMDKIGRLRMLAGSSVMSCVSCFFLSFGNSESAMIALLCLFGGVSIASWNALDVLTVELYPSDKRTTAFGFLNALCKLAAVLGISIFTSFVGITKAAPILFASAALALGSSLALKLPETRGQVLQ
# p-tau species [3] = assay: ^3H-UCB-J vs MK6240 competition binding in P1 fractions; set-up: species or system Human; conditions: 100 μM; CN and AD P1 fraction; 5 nM ^3H-UCB-J
# Procedure, shortened: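 Pooled frontal cortex P1 fractions (0.05 mg protein) from one control and one AD pool. These were incubated 2 h at room temperature with 5 nM ³H-UCB-J plus increasing unlabeled competitor (10⁻¹⁴ to 10⁻⁴) in Tris-HCl pH 7.4 binding buffer. Samples were filtered and counted by scintillation. Binding was expressed as % of total; IC₅₀ came from non-linear competitive-binding regression.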
# tau = tau (Homo sapiens, UniProt P10636); assay: ^3H-MK6240 vs UCB-J competition binding in P1 fractions; conditions: up to 10 μM UCB-J; CN and AD P1 fractions; 0.5 nM ^3H-MK6240
# Sequence of tau (P10636 623-758 limits assumed): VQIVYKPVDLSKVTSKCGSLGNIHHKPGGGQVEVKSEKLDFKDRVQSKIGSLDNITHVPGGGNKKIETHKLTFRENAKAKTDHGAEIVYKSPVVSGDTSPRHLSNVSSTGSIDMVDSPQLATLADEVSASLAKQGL
# SV2A [4] = target: T1, SV2A; conditions: frontal cortex (middle frontal gyrus) autoradiography; ref 24 Metaxas et al.; cited from earlier work
# SV2A [5] = target: T1, SV2A; conditions: AD middle frontal cortex; ref 34 Mikkelsen et al.; cited from earlier work
structure (smiles),measurement,setting,value
Fc1ccc(-c2ccc3c(c2)[nH]c2ccncc23)cn1 [AV-1451],reduction in ^3H-UCB-J binding compared to unblocked AD P1 fractions,p-tau species [1],≈ 22%
CC[C@@H](C(N)=O)N1CCCC1=O [Levetiracetam],displacement of ^3H-UCB-J binding compared with 1 μM UCB-J,SV2A [2],same displacement
Nc1c(F)ccc2cnc(-n3ccc4ccncc43)cc12 [MK6240],reduction in ^3H-UCB-J binding compared to unblocked AD P1 fractions,p-tau species [1],≈ 22%
same,displacement of ^3H-UCB-J binding,p-tau species [3],≈ 38%
Cc1cnccc1CN1C[C@@H](c2cc(F)c(F)c(F)c2)CC1=O [UCB-J],displacement of ^3H-MK6240 binding,tau,no displacement
same,difference in UCB-J binding between AD and CN cases,SV2A [4],no difference
same,reduction in UCB-J binding in AD compared to CN,SV2A [5],19%
